In ChEMBL document CHEMBL1144051, “Structural considerations of NK109, an antitumor benzo[c]phenanthridine alkaloid” (J Nat Prod, 1999):
In brackets after ≈: the same amount, converted by molar mass.

Columns and labels:
[1] = test system: HeLa; assay: Growth inhibition of human HeLa S3 cells after 72 hrs; assay type: functional, cell-based
Summary of the method: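 HeLa S3 in Eagle's MEM with 10% calf serum and 60 µg/mL kanamycin, 37 °C, 5% CO2; seeded, grown 24 h, then exposed 72 h to compound diluted in 5% glucose at 0.01–10 µg/mL. Nuclei stained with methylene blue, cell number read at 660 nm; IC50 from growth rate relative to control.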

[2] = test system: P388; assay: Antitumor activity against mouse P388 cells xenografted CDF1 mouse at 50 mg/kg, iv administered on day 1 after 30 days relative to control; assay type: functional
Summary of the method: (§1)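 Female CDF1 mice, 6 weeks old, five per group, inoculated iv with P-388 leukemia cells (1 × 10^5 cells/body) on day 0; cells maintained by ip passage in DBA/2 mice. Single tail-vein injection on day 1 (0.1 mL per 10 g), vehicle 5% glucose or EtOH–Cremophore (1:1) diluted in 5% glucose. Followed 30 days; T/C (%) from median survival time, treated versus control.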

[3] = test system: Mus musculus; assay: Toxicity in mouse P388 cells xenografted CDF1 mouse assessed as decrease in body weight at 150 mg/kg, iv administered on day 1 after 30 days; assay type: organism-based; set-up: dose 150 mg/kg, route intravenous; conditions: in vivo, 720 h
Summary of the method: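 Female CDF1 mice, 6 weeks old, five per group, given P-388 cells iv (1 × 10^5 cells/body) on day 0, then a single tail-vein dose on day 1 in 5% glucose or EtOH–Cremophore (1:1) diluted in 5% glucose. Body weight tracked against untreated controls, reported as mean with s.e.mean.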

[4] = test system: Mus musculus; assay: Toxicity against mouse P388 cells xenografted CDF1 mouse assessed as survival time at 150 mg/kg, iv; assay type: organism-based; set-up: dose 150 mg/kg, route intravenous; conditions: in vivo; summary of the method: as §1
[5] = test system: P388; assay: Antitumor activity against mouse P388 cells xenografted CDF1 mouse at 75 mg/kg, iv administered on day 1 after 30 days relative to control; assay type: functional; summary of the method: as §1
[6] = Dissociation constant, pKa of the compound; assay type: physicochemical
[7] = test system: Mus musculus; assay: Toxicity against mouse P388 cells xenografted CDF1 mouse assessed as survival time at 75 mg/kg, iv; assay type: organism-based; set-up: dose 75 mg/kg, route intravenous; conditions: in vivo; summary of the method: as §1
[8] = test system: Mus musculus; assay: Toxicity against mouse P388 cells xenografted CDF1 mouse assessed as survival time at 50 mg/kg, iv; assay type: organism-based; set-up: dose 50 mg/kg, route intravenous; conditions: in vivo; summary of the method: as §1
[9] = test system: P388; assay: Antitumor activity against mouse P388 cells xenografted CDF1 mouse at 150 mg/kg, iv administered on day 1 after 30 days relative to control; assay type: functional; summary of the method: as §1
[10] = test system: Mus musculus; assay: Toxicity against mouse P388 cells xenografted CDF1 mouse assessed as survival time at 12.5 mg/kg, iv; assay type: organism-based; set-up: dose 12.5 mg/kg, route intravenous; conditions: in vivo; summary of the method: as §1
[11] = test system: P388; assay: Antitumor activity against mouse P388 cells xenografted CDF1 mouse at 6.25 mg/kg, iv administered on day 1 after 30 days relative to control; assay type: functional; summary of the method: as §1
[12] = test system: P388; assay: Antitumor activity against mouse P388 cells xenografted CDF1 mouse at 25 mg/kg, iv administered on day 1 after 30 days relative to control; assay type: functional; summary of the method: as §1
[13] = test system: P388; assay: Antitumor activity against mouse P388 cells xenografted CDF1 mouse at 12.5 mg/kg, iv administered on day 1 after 30 days relative to control; assay type: functional; summary of the method: as §1
[14] = test system: Mus musculus; assay: Toxicity against mouse P388 cells xenografted CDF1 mouse assessed as survival time at 6.25 mg/kg, iv; assay type: organism-based; set-up: dose 6.25 mg/kg, route intravenous; conditions: in vivo; summary of the method: as §1
[15] = test system: Mus musculus; assay: Toxicity against mouse P388 cells xenografted CDF1 mouse assessed as survival time at 25 mg/kg, iv; assay type: organism-based; set-up: dose 25 mg/kg, route intravenous; conditions: in vivo; summary of the method: as §1

`COc1ccc2c(c1O)CN(C)c1c-2ccc2cc3c(cc12)OCO3` gave an IC50 [1] of 16.2 µg/mL (≈ 48.3 µM).
In the case of `COc1ccc2c(c[n+](C)c3c4cc5c(cc4ccc23)OCO5)c1O.O.O.O=S(=O)([O-])O`, the T/C [2] is reported as 147%, the Activity [3] is reported as “Toxic” and the MSD [4] is reported as 23.5 days. The T/C [5] was 159%, the pKa [6] was 5.3 and the MSD [7] was 14.3 days. It also gave an MSD [8] of 13.2 days, an IC50 [1] of 0.08 µg/mL and a T/C [9] of 261%.
`COc1ccc2c(c[n+](C)c3c4cc5c(cc4ccc23)OCO5)c1OC.[Cl-]` [CHELERYTHRINE CHLORIDE] showed an MSD [10] of 10 days, a T/C [11] of 111% and a T/C [12] of 12%. The T/C [13] was 111%, the MSD [14] was 10 days and the MSD [15] was 1.1 days. The IC50 [1] was 1.24 µg/mL.
`COc1c(O)ccc2c1c[n+](C)c1c3cc4c(cc3ccc21)OCO4.[Cl-]` [FAGARIDINE HYDROCHLORIDE] showed an IC50 [1] of 3.99 µg/mL.
Compound `COc1cc2c(ccc3c4cc(OC)c(OC)cc4c[n+](C)c23)cc1O.[Cl-]` [FAGARONINE] has a T/C [2] of 102%, a T/C [12] of 102% and a T/C [5] of 14%. It also gave an MSD [7] of 1.3 days, an MSD [8] of 9.5 days and an MSD [15] of 9.5 days. It also gave an IC50 [1] of 0.39 µg/mL.
In the case of `COc1cc2c[n+](C)c3c4cc5c(cc4ccc3c2cc1OC)OCO5.[Cl-]` [NITIDINE CHLORIDE], the T/C [2] is reported as 102%, the T/C [12] is reported as 108% and the T/C [5] is reported as 46%. For the same compound, the MSD [7] was 4.3 days, the MSD [8] was 9.5 days and the MSD [15] was 10 days. The IC50 [1] was 0.05 µg/mL.
Work on `C[n+]1cc2c3c(ccc2c2ccc4cc5c(cc4c21)OCO5)OCO3.[Cl-]` [SANGUINARIUM CHLORIDE] yielded a T/C [2] of 12%, an MSD [10] of 9.5 days and a T/C [12] of 25%. It also gave a T/C [13] of 102%, an MSD [8] of 1.1 days and an MSD [15] of 2.3 days. For the same compound, the IC50 [1] was 0.16 µg/mL.
